# Experimental data of several laboratories.
Compound,target or system,assay,system,setting,quantity,value
CC(C)(C#Cc1ccc(-c2ccc(Cl)c3c(NS(C)(=O)=O)nn(CC(F)(F)F)c23)c([C@@H](CC2CC2)NC(=O)Cn2nc(C(F)(F)F)c3c2C(F)(F)[C@@H]2C[C@H]32)n1)S(C)(=O)=O,Human immunodeficiency virus 1,"viral replication, inhibitor",,,EC50,0.0038 µM
Cc1ccc(-c2nn(-c3ccccc3)cc2C=Nc2c(N)nc(S)nc2O)cc1,CCRF-CEM,cell growth or viability,,48 h,CC50,< 20 µM
C=CCNc1c2c([nH]c(=O)c1C(=O)OCC)CCC2,Human immunodeficiency virus 1,"viral replication, inhibitor",IIIB,72 h,EC50,> 100 µM
Cc1nc(Nc2ncc(C(=O)Nc3c(C)cccc3Cl)s2)cc(N2CC[C@H](O)C2)n1,SU-DHL-5,"cell growth or viability, ATP luminescence",,"10 µM, 72 h",inhibition,98%
CCOC(=O)c1c(NCCC(C)C)c2c([nH]c1=O)CCC2,Human immunodeficiency virus 1,"viral replication, inhibitor",IIIB,72 h,EC50,9.09 µM
NNC(=O)c1ccncc1,Mycobacterium marinum,microbial growth,,,MIC90,40 µM
CCOC(=O)c1c(NCCCCN)c2c([nH]c1=O)CCC2,Human immunodeficiency virus 1,"viral replication, inhibitor",IIIB,72 h,EC50,> 100 µM
O=[N+]([O-])c1cn2c(n1)OC[C@@H](OCc1ccc(OC(F)(F)F)cc1)C2,Mycobacterium marinum,microbial growth,,,MIC90,50 µM
CC(=O)ON=C1C=CC(=C(C#N)c2ccccc2)C=C1,HDF-1,"cell growth or viability, MTT",,72 h,IC50,24 µg/mL
CC(C)(C#Cc1ccc(-c2ccc(Cl)c3c(NS(C)(=O)=O)nn(CC(F)(F)F)c23)c([C@H](CC2CCCCC2)NC(=O)Cn2nc(C(F)(F)F)c3c2C(F)(F)[C@H]2C[C@@H]32)n1)S(C)(=O)=O,Human immunodeficiency virus 1,"viral replication, inhibitor",,,EC50,0.0007 µM
CCCNc1c2c([nH]c(=O)c1C(=O)OCC)CCC2,Human immunodeficiency virus 1,"viral replication, inhibitor",IIIB,72 h,EC50,30.6 µM
O=C(N[C@@H](CSCc1ccccc1)C(=O)NO)c1ccccc1,HCC4006,"cell growth or viability, MTT",,48 h,IC50,68.2 µM
CC(C)(C#Cc1ccc(-c2ccc(Cl)c3c(NS(C)(=O)=O)nn(CC(F)(F)F)c23)c([C@@H](CC2CCCC2)NC(=O)Cn2nc(C(F)(F)F)c3c2C(F)(F)[C@H]2C[C@@H]32)n1)S(C)(=O)=O,Human immunodeficiency virus 1,"viral replication, inhibitor",,,EC50,0.0123 µM
